Measurements from ChEMBL document CHEMBL1146247, “Identification and characterization of 3-substituted pyrazolyl esters as alternate substrates for cathepsin B: the confounding effects of DTT and cysteine in biological assays” (Bioorg Med Chem Lett, 2007).

Assays:
[1] = biological target: T1, Cathepsin B (Homo sapiens, UniProt P07858); assay: Inhibition of human liver cathepsin B
Procedure, shortened: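 Enzyme activated 15 min in assay buffer (100 mM Na/K phosphate pH 6.8, 1 mM EDTA, 2 mM DTT), then incubated 1 h at room temperature with 15 µM Z-Arg-Arg-AMC and compound. Compound given as 16 2-fold dilutions, 50 µM to 1.5 nM. AMC fluorescence read at ex 355/em 460 nm. Triplicate plates gave three independent IC50 values.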

[2] = biological target: T1, Cathepsin B; assay: Inhibition of human liver cathepsin B pre-incubated for 17 hrs in assay buffer with DTT
Procedure, shortened: (§1)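 Compound held 2, 17 or 24 h in assay buffer (phosphate pH 6.8, with DTT) before testing. It was then incubated with 0.1 nM cathepsin B in 100 mM buffer with 2 mM DTT, 1 mM EDTA and 15 µM Z-Arg-Arg-AMC for 1 h at room temperature. Read-out was AMC fluorescence (ex 355/em 460). IC50 came from 16 2-fold dilutions.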

[3] = biological target: T1, Cathepsin B; assay: Inhibition of human liver cathepsin B pre-incubated for 24 hrs in assay buffer with DTT; procedure, shortened: as §1
[4] = biological target: T1, Cathepsin B; assay: Inhibition of human liver cathepsin B pre-incubated for 2 hrs in buffer without DTT
Procedure, shortened: (§2)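 Compound held 2, 17 or 24 h in phosphate assay buffer pH 6.8 lacking DTT before testing. It was then run in the standard assay: 0.1 nM activated cathepsin B, 15 µM Z-Arg-Arg-AMC, 1 h at room temperature. Read-out was AMC fluorescence at 355/460 nm. IC50 came from a 16-point 2-fold dilution curve.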

[5] = biological target: T1, Cathepsin B; assay: Inhibition of human liver cathepsin B pre-incubated for 17 hrs in buffer without DTT; procedure, shortened: as §2
[6] = biological target: T1, Cathepsin B; assay: Inhibition of human liver cathepsin B pre-incubated for 2 hrs in assay buffer with DTT; procedure, shortened: as §1
[7] = biological target: T1, Cathepsin B; assay: Inhibition of human liver cathepsin B pre-incubated for 24 hrs in buffer without DTT; procedure, shortened: as §2
[8] = biological target: T1, Cathepsin B; assay: Inhibition of human liver cathepsin B pre-incubated for 2 hrs in non-buffer solution without DTT
Procedure, shortened: (§3)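 Compound held 2, 17 or 24 h in non-buffered solution without DTT before testing. It was then assayed against 0.1 nM activated cathepsin B with 15 µM Z-Arg-Arg-AMC for 1 h at room temperature. Read-out was AMC fluorescence at ex 355/em 460 nm. IC50 came from 16 2-fold dilutions.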

[9] = biological target: T1, Cathepsin B; assay: Inhibition of human liver cathepsin B pre-incubated for 17 hrs in non-buffer solution without DTT; procedure, shortened: as §3
[10] = biological target: T1, Cathepsin B; assay: Inhibition of human liver cathepsin B pre-incubated for 24 hrs in non-buffer solution without DTT; procedure, shortened: as §3
[11] = Stability of compound in presence of cathepsin B after 15 mins; type: ADME; conditions: read-out: Stability
Procedure, shortened: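 Stoichiometric incubation of ester (10 μM, 1 equiv) with activated cathepsin B (20 μM, 2 equiv) under standard assay conditions (100 mM sodium-potassium phosphate pH 6.8, 1 mM EDTA, 2 mM DTT); parallel run without enzyme. After 15 min, remaining parent and conversion to pyrazolone by-product measured by LC–MS, 6.5 min run.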

## Cc1ccc(S(=O)(=O)n2nc(OC(=O)c3cccs3)cc2N)cc1
[1]
  IC50: 1990 nM

## Cc1ccc(S(=O)(=O)n2nc(OC(=O)c3ccco3)cc2N)cc1
[1]
  IC50: 1750 nM

## Nc1cc(OC(=O)c2ccco2)nn1S(=O)(=O)c1ccc(F)cc1
[1]
  IC50: 1260 nM

## Nc1cc(OC(=O)c2cccs2)nn1S(=O)(=O)c1ccccc1
[2]
  IC50: 45400 nM
[3]
  IC50: > 50000 nM
[4]
  IC50: 1400 nM
[5]
  IC50: 700 nM
[1]
  IC50: 250 nM
[6]
  IC50: 9000 nM
[7]
  IC50: 3200 nM
[8]
  IC50: 1700 nM
[9]
  IC50: 1800 nM
[10]
  IC50: 5000 nM
[11]
  remaining at 0.25 h: 50%

## COc1ccc(S(=O)(=O)n2nc(OC(=O)c3cccs3)cc2N)cc1
[1]
  IC50: 690 nM

## Nc1cc(OC(=O)c2cccs2)nn1S(=O)(=O)c1ccc(F)cc1
[1]
  IC50: 440 nM
